According to PubChem BioAssay:
Unmarked numbers belong to inactive results. Activity calls are given as the source filed them.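 Rule for the calls: active = growth inhibition above 25% in both replicates, a cutoff set 3 SD above the mean; inconclusive = above 25% in only one replicate; inactive = the rest.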

Experiment: S. cerevisiae growth inhibition in permissive medium (OD615), pilot counter-assay for S. cerevisiae lifespan shortening project, permissive growth control (AID 705)
Conditions: OD615, 24 h, at 10 µM, hits give high values
Summary of the method: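 System: engineered DeaD yeast; Medium: permissive raffinose/galactose medium; Compound dosing: 10 µM single dose, 0.25% DMSO; Incubation: 4 h cell pre-growth, 24 h exposure at 30 °C; Technique: OD at 615 nm; Evaluation: growth inhibition from lowered OD615 after 24 h.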

SMILES	growth inhibition
COc1ccc2oc(C(=O)C3CC3)c(NC(=O)CCCN3C(=O)c4ccccc4C3=O)c2c1	2.6%
CCOC(=O)c1sc(NC(C)=O)cc1C	-1.26%
CCNc1nc2c(c(=O)[nH]c(=O)n2C)n1CC(C)C	-5.42%
COc1ccc(C(=O)c2cnc(C(C)C)n2C)cc1	-3.74%
Cc1cnc(N)c2c(=O)oc3ccccc3c12	-0.41%
CN(C)C(CNC(=O)c1cccs1)c1cccnc1 (stereo not given)	-14.2%
Cc1nn(Cc2ccc(Cl)c(Cl)c2)c(C)c1NC(=O)c1cc(C2CC2)on1	-10.7%
CCOC(=O)c1cnc2c(C#N)c(C)nn2c1-c1ccccc1	-5.3%
CC(=O)N(Cc1ccco1)C1(C(=O)NC2CCCCC2)CCCCC1	-10.7%
CN(C(=O)c1ccc(=O)[nH]c1)C1(C(=O)NC2CCCCC2)CCCCC1	-7.84%
Cc1cccc(OCc2nnc(SCC(=O)Nc3ccc(C)c(C)c3)o2)c1	-5.54%
CCOCCCNC(=O)c1cn(C)c2ccc(S(=O)(=O)N(C)C3CCCCC3)cc2c1=O	-5.04%
CCCCn1c(NC(=O)c2ccccc2)nc2ccccc21	8.39%
COc1cc(OC)cc(-c2cc3nc(C)c(CCC(=O)O)c(C)n3n2)c1	0.5%
CCc1cccc(Nc2cc(C)nc3ncnn23)c1	-5.35%
CCCc1ccc(Oc2c(-c3ccc(O)c(C)c3O)n[nH]c2C)cc1	93.6% (active)
CC(=O)Nc1ccc(S(=O)(=O)c2ccc(N)cc2)cc1N	-3.35%
COc1c2c(nc3ccccc13)OC(C(C)(O)COC(C)=O)C2 (stereo not given)	-2.59%
O=C(Nc1ccc(N2CCCCC2)cc1)c1cncc(Br)c1	5.98%
Cc1ccc2oc(=O)c3cnn(CC(=O)NC4CCCCC4C)c3c2c1 (stereo not given)	-14%

SMILES	growth inhibition
CC1(C)CC(NC(=O)C23CCC(C)(C(=O)C2)C3(C)C)CC(C)(C)N1 (stereo not given)	-4.15%
CC1(C)CC2(CC(C)(C)N1)OC(=O)N1CCc3ccccc3C12C (stereo not given)	-4.17%
COc1ccc(-n2nnnc2S(=O)(=O)CC(=O)N2CCCCC2)cc1	-2.05%
CCCCCSc1nc2c(c(=O)[nH]c(=O)n2C)n1CCc1ccccc1	-3.08%
COc1cc2c(cc1OC)C1=C(C#N)CN(CC(=O)O)CN1CC2	-0.125%
CC(=O)Nc1ccc(S(=O)(=O)N2CCN(c3cccc(C)c3C)CC2)cc1	-2.38%
C=C(C)CSc1nc2c(c(=O)[nH]c(=O)n2C)n1CCC(C)C	-17.9%
Cn1c(Cn2c(=O)sc3ccccc32)nnc1SCC(=O)Nc1ccccc1F	-5.34%
COC(=O)/C=C(\C)NC(=O)c1cccs1	-1.38%
COc1cccc(NC(=O)c2ccncc2)c1	-9.44%
CCCCN(C(=O)NC(=O)Nc1nc2ccc(OC)cc2s1)S(C)(=O)=O	-2.28%
CC(C)N1C(=O)C2C(c3ccccc3O)NC(C)(C(=O)O)C2C1=O (stereo not given)	7.56%
Cc1cccn2c(=O)c3cc(C(=O)NCCCN4CCOCC4)n(C)c3nc12	-4.96%
Cc1csc2nc(CNS(=O)(=O)c3ccc4c(c3)OCCO4)cn12	4.07%
CCN(C(=O)CSc1nnnn1-c1cc(C)ccc1OC)C1CCS(=O)(=O)C1 (stereo not given)	-6.25%
O=C1C2CCCN2C(c2ccc(F)cc2)N1c1cccc(Cl)c1 (stereo not given)	-1.56%
O=C(Nc1ccc2nc(-c3cccnc3)[nH]c2c1)c1ccco1	-2%
CCOC(=O)Cc1csc(NC(=O)CN2C(=O)c3ccccc3S2(=O)=O)n1	-8.36%
Brc1cccc(-c2nc(-c3ccncc3)no2)c1	-7.69%
COc1ccc(N(CC(=O)NC2CCCCC2)S(=O)(=O)c2cccnc2)cc1	-2.11%
